The values below come from PubChem BioAssay AID588395 (Southern Research Specialized Biocontainment Screening …, 2011).

A word on the IC50: it is the concentration that inhibits the measured activity by half.

Active and inactive are the calls of the source.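 The calls were made as follows: active = phage lysis blocked by at least 50% at any tested dose; inconclusive = replicate wells disagree with each other; inactive = the rest.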

For one experiment, the system named is E. coli UTI89 K1F phage lysis inhibition, OD600 3 h. The experiment is described as follows: inhibitors of K1F phage lysis, dose response, capsule biogenesis inhibitor project, E. coli UTI89, set 7 (AID 588395).
Conditions: not given
Put shortly:
(§1)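 Assay system: E. coli UTI89 (K1) / Input: bacterial culture diluted 1:100 into each well / Medium: LB broth / Dosing: 0.78–100 µM final, 1% DMSO / Timing: 1.25 h pre-infection at 37 °C, 3 h phage exposure / Detection: OD600 absorbance / Read-out: inhibition of phage lysis from OD600 at 3 h post-infection / Repeats: duplicates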
In the case of `O=C(Nc1ccncc1)c1ccc2ncsc2c1`, the IC50 was 1310 nM.

`COc1ccc2nc(NC(=O)c3ccc(Br)s3)sc2c1`: the IC50 was 2150 nM.

Test system in the next experiment: not listed separately
The description is as above. The settings on record: E. coli UTI89 K1F phage lysis inhibition, OD600 3 h; at 100 µM (top of the series). A digest of the protocol:
as §1
Regarding `O=C(Nc1ccc(C(F)(F)F)cc1)c1ccc2ncccc2c1`, the inhibition of phage lysis is 2.46% (inactive).

In the case of `O=C(Nc1nc2ccc(F)cc2s1)c1ccc(Br)s1`, the inhibition of phage lysis is 6.49% (inactive).

As for `Cc1ccc(C(=O)Nc2nc3ccc(Br)cc3s2)s1`, the inhibition of phage lysis is -11.1% (inactive).

As to `COc1ccc(NC(=O)c2ccc3ncccc3c2)cc1`, the inhibition of phage lysis was -4.29% (inactive).

With `O=S(=O)(Nc1nc2ccccc2s1)c1ccc(Br)s1`, the inhibition of phage lysis was -2.08% (inactive).

For the molecule `COc1ccc(NC(=O)c2ccc3ncsc3c2)cc1`, the inhibition of phage lysis was 4.51% (inactive).

As for `O=C(Nc1nc2ccc(OC(F)(F)F)cc2s1)c1ccc(Br)cc1`, the inhibition of phage lysis is -15.3% (inactive).

As to `O=C(Nc1nc2ccc(F)cc2s1)c1ccc(Br)cc1`, the inhibition of phage lysis was -15.7% (inactive).

`O=C(Nc1ccc(Br)cc1)c1ccc2ncccc2c1`: the inhibition of phage lysis was -0.43% (inactive).

With `Cc1ccc(C(=O)Nc2nc3ccccc3s2)s1`, the inhibition of phage lysis is -9.44% (inactive).

For the molecule `Cc1ccc(NC(=O)c2ccc3ncccc3c2)cc1`, the inhibition of phage lysis is 0% (inactive).

As for `COc1ccc2nc(NC(=O)c3ccc(Br)cc3)[nH]c2c1`, the inhibition of phage lysis was -2.55% (inactive).

For `COc1ccc2nc(NS(=O)(=O)c3ccc(Br)s3)sc2c1`, the inhibition of phage lysis was -0.42% (inactive).

For `O=C(Nc1nc2ccccc2s1)c1ccc(Br)cc1`, the inhibition of phage lysis is 1.7% (inactive).

Take `O=C(Nc1nc2ccccc2s1)c1ccc(Br)o1`: the inhibition of phage lysis was 0% (inactive).

Regarding `O=C(Nc1nc2ccc(Br)cc2s1)c1ccc(Br)s1`, the inhibition of phage lysis was 18% (inactive).

Turning to `COc1ccc2nc(NC(=O)c3ccc(Br)cc3)sc2c1`, the inhibition of phage lysis is 4.68% (inactive).

Turning to `COc1ccc2nc(NC(=O)c3ccc(Br)s3)[nH]c2c1`, the inhibition of phage lysis was 0.85% (inactive).

Regarding `O=C(Nc1nc2ccccc2s1)c1ccc(Br)s1`, the inhibition of phage lysis was -6.12% (inactive).

Turning to `Cc1ccc(C(=O)Nc2nc3ccc(Cl)cc3s2)s1`, the inhibition of phage lysis was -2.05% (inactive).

`COc1ccc2nc(NC(=O)c3ccc(C)s3)sc2c1`: the inhibition of phage lysis is -3.86% (inactive).

Regarding `O=C(Nc1nc2ccc(F)cc2s1)c1ccc(Br)o1`, the inhibition of phage lysis was 15.8% (inactive).

Turning to `COc1ccc2nc(NC(=O)c3ccc(Br)o3)sc2c1`, the inhibition of phage lysis is 41.7% (inactive).

Consider `O=C(Nc1nc2ccc(C(F)(F)F)cc2s1)c1ccc(Br)s1`, for which the inhibition of phage lysis was 2.86% (inactive).

As for `COC(=O)c1ccc(NC(=O)c2ccc3ncccc3c2)cc1`, the inhibition of phage lysis was 39.1% (inactive).

For `O=C(Nc1nc2ccc(OC(F)(F)F)cc2s1)c1ccc(Br)o1`, the inhibition of phage lysis is -11.1% (inactive).

On to `O=C(Nc1nc2ccc(Br)cc2s1)c1ccc(Br)cc1`, for which the inhibition of phage lysis is 2.55% (inactive).

In the case of `O=C(Nc1nc2ccc(Br)cc2s1)c1ccc(Br)o1`, the inhibition of phage lysis is 9.79% (inactive).

For `O=C(Nc1nc2ccc(C(F)(F)F)cc2s1)c1ccc(Br)cc1`, the inhibition of phage lysis was 2.13% (inactive).

For `O=C(Nc1nc2ccc(C(F)(F)F)cc2s1)c1ccc(Br)o1`, the inhibition of phage lysis is 1.64% (inactive).

In the case of `COC(=O)c1ccc(NC(=O)c2ccc3ncsc3c2)cc1`, the inhibition of phage lysis was 9.02% (inactive).

For `O=S(=O)(Nc1nc2ccc(Br)cc2s1)c1ccc(Br)s1`, the inhibition of phage lysis is 6.67% (inactive).

For `COc1ccc2nc(NC(=O)c3cc(Br)c(Br)s3)[nH]c2c1`, the inhibition of phage lysis is -1.23% (inactive).

In the case of `O=C(Nc1nc2ccc(Cl)cc2s1)c1ccc(Br)o1`, the inhibition of phage lysis was -4.26% (inactive).

Consider `COc1ccc2nc(NC(=O)c3ccc(Br)o3)[nH]c2c1`, for which the inhibition of phage lysis was 0.41% (inactive).

On to `O=C(Nc1nc2ccc(OC(F)(F)F)cc2s1)c1ccc(Br)s1`, for which the inhibition of phage lysis was 1.91% (inactive).

As for `O=C(Nc1nc2ccc(Cl)cc2s1)c1ccc(Br)s1`, the inhibition of phage lysis is 6.12% (inactive).

For the molecule `O=C(Nc1cccnc1)c1ccc2ncsc2c1`, the inhibition of phage lysis was 0.82% (inactive).

For the molecule `O=C(Nc1nc2ccc(Cl)cc2s1)c1ccc(Br)cc1`, the inhibition of phage lysis is 12.9% (inactive).
